Most compounds without a hit are left out; they make up all but 11% or so of the library.
Diaphorase act = diaphorase activation or chemical reduction counter-screen; Diaphorase/resazurin coupled assay, resorufin fluorescence, 16 min; hits give high values; 1 = vehicle wells, 0 = NADH-free wells; AID 1229; activation factor at 20 µM; 190,000 compounds, 0.005% hits;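 active = diaphorase activity raised at least twofold by the compound at 20 µM; inactive = activation factor below 2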
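Measured by – red resorufin fluorescence at 544/590 nm excitation/emission · Test system – Clostridium kluyveri diaphorase, purified enzyme · Incubation – reaction time 16 min, room temperature · Buffer or medium – 50 mM HEPES pH 7.4 with 4.542 mM MgCl2, 0.005% Tween 20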
Diaph inh CS = counter-screen for diaphorase-based assays: diaphorase inhibitors and chemical oxidizers | diaphorase resazurin-to-resorufin fluorescence, NADH, 16 min; bacterial (C. kluyveri) enzyme, not human | inhibition, % at 20 µM | 190,000 compounds, 0.69% hits | AID 1217;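 active = primary screen inhibition at 20 µM above a set limit, cut at about 50% in these data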;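 note: plate controls were DMSO with full reaction for no effect and wells lacking NADH for full effect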
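Test system: diaphorase enzyme from Clostridium kluyveri; amount: diaphorase at 0.14 U/mL in enzyme working solution; detection: fluorescence of resorufin formed from resazurin, Ex 544/Em 590 nm; times: reaction incubation of 16 min at room temperature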
WT yeast gro inh = growth inhibition of WT yeast, mitochondrial fusion screen; mitochondrial fusion phenotypic screen, WT strain; inhibition, % at 10 µM; 190,000 compounds, 2.1% hits; AID 1362; in the data active = inhibition above about 58%; tested in S. cerevisiae
G6PDH CS = counter-screen for G6PDH assay hits: L. mesenteroides G6PDH inhibition; Purified L. mesenteroides G6PDH, diaphorase/resazurin coupled fluorescence, 45 min; inhibition, % at 5 µM; 200,000 compounds, 0.12% hits; AID 1020
L major viab = reduces viability of Leishmania major promastigotes | inhibition, % at 10 µM | 200,000 compounds, 9% hits | resazurin fluorescence viability | AID 1063;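 note: promastigotes grown with compound for 44 hours at 28 °C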
* marks the source's active call; other numbers are inactive results. Cut-off read from the data, not from the text of the source, unless noted: active = inhibition above about 50%; inactive = the rest.

`CC(=O)Cc1nsc(NC(=O)c2ccc(-c3ccc(Cl)c(Cl)c3)o2)n1` gave Diaphorase act 0.9, Diaph inh CS 6, WT yeast gro inh 69*, G6PDH CS 1 and L major viab 2.
Screening Cc1ccc(N(CC(=O)NCC2CCCO2)C(=O)Cn2nnc(-c3cccs3)n2)cc1 (centres undefined) returned Diaphorase act 0.7, Diaph inh CS 31, WT yeast gro inh -12, G6PDH CS 13 and L major viab 1.
`O=C(CSc1cccc(C(F)(F)F)c1)Nc1cc(S(=O)(=O)N2CCCC2)ccc1Cl` gave Diaphorase act 0.9, Diaph inh CS 10, WT yeast gro inh 24, G6PDH CS 3 and L major viab 55*.
`CCCn1c(NCc2ccccc2NS(=O)(=O)c2ccc(C)cc2)nc2ccccc21` gave Diaphorase act 0.7, Diaph inh CS 30, WT yeast gro inh -12, G6PDH CS 2 and L major viab 96*.
For CCOC(=O)c1c(NC(=O)C[n+]2ccc(N(C)C)cc2)sc(C)c1C the results were Diaphorase act 0.9, Diaph inh CS 10, WT yeast gro inh 18, G6PDH CS 8 and L major viab 84*.
COc1ccc(N=N/C(=C\O)C(=O)c2cccs2)cc1 was read as Diaphorase act 0.9, Diaph inh CS 11, WT yeast gro inh 7, G6PDH CS 0 and L major viab 69*.
For Cc1ccc(-n2cc(CN3CCC(O)(c4ccccn4)CC3)c(-c3ccc(F)cc3)n2)cc1 the results were Diaphorase act 0.9, Diaph inh CS 6, WT yeast gro inh 51, G6PDH CS 12 and L major viab 73*.
`Cc1nn(C(=O)c2ccc3c(c2)OCO3)c(N)c1-c1ccccc1` gave Diaphorase act 0.8, Diaph inh CS 16, WT yeast gro inh 63, G6PDH CS -8 and L major viab -5.
`Cc1cc(/C=C(\C#N)C(=O)OCC(=O)Nc2ccc(OC(F)F)cc2)c(C)n1CC(C)C` gave Diaphorase act 0.8, Diaph inh CS 21, WT yeast gro inh 7, G6PDH CS -16 and L major viab 2.
`O=C1CS/C(=N/N=C/c2ccc(OS(=O)(=O)c3ccccc3)cc2)N1` gave Diaphorase act 0.9, Diaph inh CS 8, WT yeast gro inh -3, G6PDH CS -4 and L major viab 5.
Screening O=C(COC(=O)CC1c2ccccc2CCN1S(=O)(=O)c1ccc(F)cc1)Nc1ccccc1 (centres undefined) returned Diaphorase act 0.7, Diaph inh CS 25, WT yeast gro inh 8, G6PDH CS -4 and L major viab 4.
Screening CCN(CC)c1ccc(/C=N/NC(=O)Nc2ccccc2)cc1 returned Diaphorase act 0.8, Diaph inh CS 16, WT yeast gro inh 52, G6PDH CS -1 and L major viab 7.
`CC(=O)C1=C(C)NC(SCC(=O)c2ccccc2)=C(C#N)C1CC(C)C` (centres undefined) gave Diaphorase act 0.9, Diaph inh CS 14, WT yeast gro inh 12, G6PDH CS -4 and L major viab 13.
`Cc1nnc(NC(=O)C2CCN(c3cnccn3)CC2)s1` gave Diaphorase act 1, Diaph inh CS 4, WT yeast gro inh 21, G6PDH CS 7 and L major viab 2.
`Cc1sc(/C=C2\C(=O)ON=C2c2ccccc2)cc1Br` gave Diaphorase act 1, Diaph inh CS 2, WT yeast gro inh -27, G6PDH CS -3 and L major viab -8.
`COc1ccc(-n2c(SCc3ccccn3)nc3c(c2=O)SCC3)cc1OC` gave Diaphorase act 0.9, Diaph inh CS 9, WT yeast gro inh -7, G6PDH CS 3 and L major viab -1.
Brc1ccc2c(c1)OCCOCCOCCOCCOCCOCCO2 was read as Diaphorase act 0.8, Diaph inh CS 22, WT yeast gro inh -1, G6PDH CS 12 and L major viab -5.
Screening O=C(COC(=O)c1ccc2c(c1[N+](=O)[O-])C(=O)c1ccccc1C2=O)NC1CC1 returned Diaphorase act 0.7, Diaph inh CS 27, WT yeast gro inh 32, G6PDH CS 55* and L major viab -1.
For O=C(Nc1ccc(C(=O)Oc2ccccc2)c(O)c1)c1ccco1 the results were Diaphorase act 1, Diaph inh CS -2, WT yeast gro inh 28, G6PDH CS 0 and L major viab 55*.
COc1cccc(/C=N/Nc2ncnc3scc(-c4ccccc4)c23)c1O was read as Diaphorase act 0.6, Diaph inh CS 38, WT yeast gro inh -6, G6PDH CS -16 and L major viab 100*.
CN1CCN(C(=S)NC(=O)c2ccc(S(=O)(=O)N3CCOCC3)cc2)CC1 was read as Diaphorase act 0.9, Diaph inh CS 9, WT yeast gro inh 22, G6PDH CS -5 and L major viab 9.
`C/C(=N\NC(N)=O)c1cccc(Cl)c1` gave Diaphorase act 1, Diaph inh CS -3, WT yeast gro inh -6, G6PDH CS 19 and L major viab 83*.
Screening N#Cc1nc(Cc2cccc3ccccc23)oc1N1CCOCC1 returned Diaphorase act 0.9, Diaph inh CS 9, G6PDH CS 3 and L major viab 29.
Cc1ccc(C(=O)NC(=C(Cl)Cl)S(=O)(=O)c2ccc(Cl)cc2)cc1 was read as Diaphorase act 0.7, Diaph inh CS 28, WT yeast gro inh 15, G6PDH CS 2 and L major viab 3.
CC1=NN(c2cccc(C(=O)O)c2)C(=O)/C1=C\C=C/c1ccccc1 was read as Diaphorase act 0.8, Diaph inh CS 19, WT yeast gro inh 9, G6PDH CS 3 and L major viab 100*.
`CN(CC/C=C1/c2ccccc2CSc2ccccc21)CCCO` gave Diaphorase act 1, Diaph inh CS -4, WT yeast gro inh 7, G6PDH CS 5 and L major viab 56*.
C(=N\Nc1ccccc1)/c1ccc(N2CCOCC2)cc1 was read as Diaphorase act 0.9, Diaph inh CS 12, WT yeast gro inh -18, G6PDH CS 6 and L major viab 3.
O=C1N=C2N(CCN3CCCCC3)c3ccccc3N2/C1=C\c1ccc([N+](=O)[O-])o1 was read as WT yeast gro inh 3, G6PDH CS 11 and L major viab 100*.
Screening COc1cc(OC)c(C(=O)NCCCn2ccnc2)cc1OC returned Diaphorase act 1, Diaph inh CS 1, WT yeast gro inh 3, G6PDH CS 14 and L major viab -6.
C1COCCNCCOCCOCCOCCN1 was read as Diaphorase act 1, Diaph inh CS 1, WT yeast gro inh -17, G6PDH CS 1 and L major viab -2.
`Cc1cccc(C)c1NC(=O)CS(=O)CC(=O)NC1CCN(Cc2ccccc2)CC1` (centres undefined) gave Diaphorase act 0.9, Diaph inh CS 13, WT yeast gro inh 4, G6PDH CS -1 and L major viab -4.

Bioassay records: PubChem, several laboratories
